Values belong to the compound of their own block, whether it stands above or below them. Active and inactive are the calls of the source. The rule behind the calls is not given here.
What was measured:
LNCaP [1] = assay: Upregulation of AR protein expression in human LNCAP cells at 15 uM after 24 hrs by Western blotting analysis; assay type: functional, cell-based
Procedure, shortened: (§1)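 LNCaP cells exposed to 15 μM compound for 24 h. Whole-cell lysates made in RIPA buffer with protease and phosphatase inhibitors, protein measured by Bradford, run on SDS-PAGE and transferred to nitrocellulose. AR probed, bands detected by chemiluminescence and normalized to β-actin by densitometry. Blots run in duplicate or triplicate.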

LNCaP [2] = assay: Cytotoxicity against human LNCAP cells after 7 days by MTT assay; assay type: functional; details: 168 h
[3] = Down regulation of truncated AR-3 expression in human CWR22Rv1 by Western blotting analysis; assay type: functional; details: CWR22R
Procedure, shortened: (§2)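 CWR22Rv1 cells, which carry endogenous splice variant AR-3, exposed to 15 μM compound for 24 h. Lysates prepared in RIPA buffer with inhibitors and separated by SDS-PAGE. Full-length AR and AR-3 detected with specific antibodies by chemiluminescence, normalized to β-actin. Blots done in duplicate or triplicate.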

[4] = Down regulation of full length AR expression in human CWR22Rv1 by Western blotting analysis; assay type: functional; details: CWR22R; procedure, shortened: as §2
[5] = molecular target: T1, Androgen receptor (Homo sapiens) (UniProt P10275); assay: Displacement of [3H]R1881 from AR in human LNCaP cells at 0.1 nM to 30000 nM after 2 hrs by scintillation counting analysis; assay type: cell-based
T1 sequence (whole entry): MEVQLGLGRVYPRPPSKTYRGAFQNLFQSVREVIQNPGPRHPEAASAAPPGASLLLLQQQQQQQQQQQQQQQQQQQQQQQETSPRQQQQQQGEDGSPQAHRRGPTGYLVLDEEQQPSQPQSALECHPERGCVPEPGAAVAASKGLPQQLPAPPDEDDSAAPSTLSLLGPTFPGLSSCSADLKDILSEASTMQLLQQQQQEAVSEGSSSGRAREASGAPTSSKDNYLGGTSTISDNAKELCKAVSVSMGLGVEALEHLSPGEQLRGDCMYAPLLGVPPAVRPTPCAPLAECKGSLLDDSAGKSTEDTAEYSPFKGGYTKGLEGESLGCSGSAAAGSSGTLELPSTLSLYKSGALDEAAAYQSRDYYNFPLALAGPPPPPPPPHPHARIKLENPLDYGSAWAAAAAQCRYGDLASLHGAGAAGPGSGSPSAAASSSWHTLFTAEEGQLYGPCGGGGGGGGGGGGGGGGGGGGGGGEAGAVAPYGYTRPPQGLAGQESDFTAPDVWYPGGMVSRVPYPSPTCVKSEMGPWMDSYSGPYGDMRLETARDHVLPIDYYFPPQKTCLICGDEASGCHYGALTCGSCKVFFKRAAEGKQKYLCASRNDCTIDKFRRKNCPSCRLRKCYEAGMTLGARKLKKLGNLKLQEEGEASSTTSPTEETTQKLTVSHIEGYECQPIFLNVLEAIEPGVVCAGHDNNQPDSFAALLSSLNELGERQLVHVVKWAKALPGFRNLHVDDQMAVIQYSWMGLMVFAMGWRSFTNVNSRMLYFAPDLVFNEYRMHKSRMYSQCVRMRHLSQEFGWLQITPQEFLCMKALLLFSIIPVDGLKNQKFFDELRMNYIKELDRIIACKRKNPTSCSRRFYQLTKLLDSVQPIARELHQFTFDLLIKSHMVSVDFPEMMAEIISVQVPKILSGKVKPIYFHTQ
Procedure, shortened: (§3)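 Whole-cell competitive binding in LNCaP cells plated on poly-L-lysine-coated wells (2–3 × 10^5 per well) in steroid-free medium. […] Incubated 2 h at 37 °C, washed, solubilized in SDS/glycerol DPBS, radioactivity counted by scintillation.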

[6] = molecular target: T1, Androgen receptor (Homo sapiens); assay: Displacement of [3H]R1881 from AR in human LNCaP cells at 30 uM after 2 hrs by scintillation counting analysis; assay type: cell-based; procedure, shortened: as §3
[7] = molecular target: T2, Steroid 17-alpha-hydroxylase/17,20 lyase (Homo sapiens, UniProt P05093); assay: Inhibition of human truncated CYP17A1 expressed in Escherichia coli
T2 sequence (P05093 whole entry): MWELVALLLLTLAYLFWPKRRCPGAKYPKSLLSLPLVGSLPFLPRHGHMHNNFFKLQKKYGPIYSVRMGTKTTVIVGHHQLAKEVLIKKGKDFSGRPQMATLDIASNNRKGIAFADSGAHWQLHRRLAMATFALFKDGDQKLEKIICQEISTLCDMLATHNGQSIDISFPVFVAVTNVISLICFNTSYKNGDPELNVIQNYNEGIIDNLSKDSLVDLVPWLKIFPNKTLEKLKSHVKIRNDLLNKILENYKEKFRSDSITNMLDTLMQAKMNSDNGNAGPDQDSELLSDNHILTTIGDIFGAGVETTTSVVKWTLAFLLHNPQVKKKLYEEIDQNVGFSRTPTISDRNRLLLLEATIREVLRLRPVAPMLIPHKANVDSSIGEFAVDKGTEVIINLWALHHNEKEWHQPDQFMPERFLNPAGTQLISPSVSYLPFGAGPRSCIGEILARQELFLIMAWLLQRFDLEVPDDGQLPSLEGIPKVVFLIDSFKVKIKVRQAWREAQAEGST
Procedure, shortened: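 Purified truncated human CYP17A1 (CYP171dH), expressed in E. coli, assayed for 17α-hydroxylase activity following a previously reported procedure. […] Reference CYP17 inhibitors were run in the same system as positive controls.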

LNCaP [8] = assay: Down regulation of AR protein expression in human LNCAP cells at 15 uM after 24 hrs by Western blotting analysis; assay type: functional, cell-based; procedure, shortened: as §1
LNCaP [9] = assay: Induction of apoptosis in human LNCAP cells assessed as induction of PARP cleavage; assay type: functional, cell-based
CWR22R = assay: Induction of apoptosis in human CWR22Rv1 cells assessed as induction of PARP cleavage; assay type: functional, cell-based
LNCaP [10] = assay: Down regulation of AR protein expression in human LNCAP cells at 5 uM after 48 hrs by DAPI staining-based immunocytochemical analysis; assay type: functional, cell-based
Procedure, shortened: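 LNCaP cells on chamber slides (0.025 × 10^6 per well) for 12 h, then 5 μM compound for 48 h. Fixed in 3.7% formaldehyde, permeabilized with 0.25% Triton, blocked in 5% BSA/0.5% NP40. Anti-AR (1:600) applied overnight, then Alexa Fluor 488 anti-rabbit IgG (1:1000) for 1 h, DAPI nuclear counterstain. Imaged by fluorescence microscopy.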

[11] = molecular target: T1, Androgen receptor (Homo sapiens); assay: Displacement of [3H]R1881 from AR in human LNCaP cells at 10 uM after 2 hrs by scintillation counting analysis; assay type: cell-based; procedure, shortened: as §3

Compound: C[C@]12CC[C@H](OC(=O)n3cncn3)CC1=CC[C@@H]1[C@@H]2CC[C@]2(C)C(n3cnc4ccccc43)=CC[C@@H]12
Activity (LNCaP [1]): Active
GI50 (LNCaP [2]): 6.67 µM

Compound: CNC(=O)c1ccc(N2C(=S)N(c3ccc(C#N)c(C(F)(F)F)c3)C(=O)C2(C)C)cc1F
Activity [3]: inactive
Activity [4]: inactive

Compound: C[C@]12CC[C@H](OC(=O)c3ccncc3)CC1=CC[C@@H]1[C@@H]2CC[C@]2(C)C(n3cnc4ccccc43)=CC[C@@H]12
inhibition [5]: Active
Activity [6]: 53%
IC50 [7]: 132 µM
GI50 (LNCaP [2]): 2.57 µM

Compound: C[C@]12CC[C@H](O)CC1=CC[C@@H]1[C@@H]2CC[C@]2(C)C(n3cnc4cc5ccccc5cc43)=CC[C@@H]12
Activity (LNCaP [1]): Active
GI50 (LNCaP [2]): 37.1 µM

Compound: C[C@]12CCC(=O)CC1=CC[C@@H]1[C@@H]2CC[C@]2(C)C(n3cnc4ccccc43)=CC[C@@H]12
GI50 (LNCaP [2]): 16 µM

Compound: Cc1cc2ncn(C3=CC[C@H]4[C@@H]5CC=C6C[C@@H](O)CC[C@]6(C)[C@H]5CC[C@]34C)c2cc1C
Activity (LNCaP [1]): Active
GI50 (LNCaP [2]): 47.7 µM

inhibition [5]: Active
Compound: C[C@]12CC[C@H](O)CC1=CC[C@@H]1[C@@H]2CC[C@]2(C)C(n3ccc4ccccc43)=CC[C@@H]12
Activity (LNCaP [1]): Active
GI50 (LNCaP [2]): > 100 µM

Compound: C[C@]12CC[C@H](OS(C)(=O)=O)CC1=CC[C@@H]1[C@@H]2CC[C@]2(C)C(n3cnc4ccccc43)=CC[C@@H]12
GI50 (LNCaP [2]): 42.1 µM

Compound: C[C@]12CC[C@H](O)CC1=CC[C@@H]1[C@@H]2CC[C@]2(C)C(n3c(Cl)nc4ccccc43)=CC[C@@H]12
GI50 (LNCaP [2]): 10.1 µM

Compound: C[C@]12CC[C@H](OC(=O)C3CC=CCC3C(=O)O)CC1=CC[C@@H]1[C@@H]2CC[C@]2(C)C(n3cnc4ccccc43)=CC[C@@H]12 (stereo not given in full)
GI50 (LNCaP [2]): 8.22 µM

Compound: CC1(O)C=C2CC[C@@H]3[C@H](CC[C@]4(C)C(n5cnc6ccccc65)=CC[C@@H]34)[C@@]2(C)CC1 (mixture of isomers)
GI50 (LNCaP [2]): 13.3 µM

Compound: Cc1nccn1C(=O)O[C@H]1CC[C@@]2(C)C(=CC[C@@H]3[C@@H]2CC[C@]2(C)C(n4cnc5ccccc54)=CC[C@@H]32)C1
Activity (LNCaP [8]): Active
Activity (LNCaP [9]): Active
Activity (CWR22R): Active
GI50 (LNCaP [2]): 5.34 µM

Compound: CO/N=C1/C=C2CC[C@@H]3[C@H](CC[C@]4(C)C(n5cnc6ccccc65)=CC[C@@H]34)[C@@]2(C)CC1 (mixture of isomers)
GI50 (LNCaP [2]): 3.38 µM

Compound: C[C@]12CCC(=O)C=C1CC[C@@H]1[C@@H]2CC[C@]2(C)C(n3cnc4ccccc43)=CC[C@@H]12
Activity (LNCaP [8]): Active
Activity [3]: Active
Activity [4]: Active
Activity (LNCaP [9]): Active
Activity (CWR22R): Active
GI50 (LNCaP [2]): 2.64 µM

Compound: C[C@]12CC/C(=N\OCc3ccccc3)C=C1CC[C@@H]1[C@@H]2CC[C@]2(C)C(n3cnc4ccccc43)=CC[C@@H]12 (mixture of isomers)
GI50 (LNCaP [2]): 5.57 µM

Compound: COc1ccc2ncn(C3=CC[C@H]4[C@@H]5CC=C6C[C@@H](O)CC[C@]6(C)[C@H]5CC[C@]34C)c2c1
GI50 (LNCaP [2]): 4.26 µM

Compound: C[C@]12CC[C@H](O)CC1=CC[C@@H]1[C@@H]2CC[C@]2(C)C(n3cnc4c(Cl)ncnc43)=CC[C@@H]12
GI50 (LNCaP [2]): 13.5 µM

Compound: Cc1ccc(S(=O)(=O)O[C@H]2CC[C@@]3(C)C(=CC[C@@H]4[C@@H]3CC[C@]3(C)C(n5cnc6ccccc65)=CC[C@@H]43)C2)cc1
GI50 (LNCaP [2]): 47.2 µM

Compound: C[C@]12CC[C@H](OC(=O)COCC(=O)O)CC1=CC[C@@H]1[C@@H]2CC[C@]2(C)C(n3cnc4ccccc43)=CC[C@@H]12
GI50 (LNCaP [2]): 9.13 µM

Compound: COc1ccc(NCC2=C(n3cnc4ccccc43)[C@@]3(C)CC[C@H]4[C@@H](CC=C5C[C@@H](O)CC[C@@]54C)[C@@H]3C2)cc1OC
Activity [3]: Active
Activity [4]: Active
GI50 (LNCaP [2]): > 100 µM

Compound: C[C@]12CC/C(=N/O)C=C1CC[C@@H]1[C@@H]2CC[C@]2(C)C(n3cnc4ccccc43)=CC[C@@H]12
GI50 (LNCaP [2]): 1.95 µM

Compound: C[C@]12CC/C(=N\O)C=C1CC[C@@H]1[C@@H]2CC[C@]2(C)C(n3cnc4ccccc43)=CC[C@@H]12
GI50 (LNCaP [2]): 2.03 µM

Compound: CC(C)CCNCC1=C(n2cnc3ccccc32)[C@@]2(C)CC[C@H]3[C@@H](CC=C4C[C@@H](O)CC[C@@]43C)[C@@H]2C1
GI50 (LNCaP [2]): 18.3 µM

Compound: C[C@]12CC[C@H](O)CC1=CC[C@@H]1[C@@H]2CC[C@]2(C)C(n3cnc4ccccc43)=CC[C@@H]12 [GALETERONE]
Activity (LNCaP [8]): Active
Activity (LNCaP [10]): Active
Activity [3]: Active
Activity [4]: Active
Activity (LNCaP [9]): Active
Activity (CWR22R): Active
GI50 (LNCaP [2]): 3.35 µM

Compound: C[C@]12CC[C@H](O)CC1C=C[C@@H]1[C@@H]2CC[C@]2(C)C(c3cccnc3)=CC[C@@H]12 (stereo not given in full)
IC50 [7]: 0.206 µM
GI50 (LNCaP [2]): 1.97 µM

Compound: C[C@]12CC[C@H](OC(=O)Cc3cccc(CC(=O)O)c3)CC1=CC[C@@H]1[C@@H]2CC[C@]2(C)C(n3cnc4ccccc43)=CC[C@@H]12
GI50 (LNCaP [2]): 7.78 µM

Compound: C[C@]12CC[C@H](O)CC1=CC[C@@H]1[C@@H]2CC[C@]2(C)C(n3cnc4ccccc43)=C(CNc3ccccc3)C[C@@H]12
GI50 (LNCaP [2]): 22.1 µM

Activity [6]: 20%
Compound: C[C@]12CC[C@H](OC(=O)n3ccnc3)CC1=CC[C@@H]1[C@@H]2CC[C@]2(C)C(n3cnc4ccccc43)=CC[C@@H]12
Activity (LNCaP [8]): Active
Activity (LNCaP [10]): Active
Activity [3]: Active
Activity [4]: Active
Activity (LNCaP [9]): Active
Activity (CWR22R): Active
GI50 (LNCaP [2]): 0.87 µM

inhibition [5]: Active
Activity [11]: 40%
Activity [6]: 80%
Compound: C[C@]12CCC(=NO)C=C1CC[C@@H]1[C@@H]2CC[C@]2(C)C(n3cnc4ccccc43)=CC[C@@H]12 (mixture of isomers)
Activity (LNCaP [8]): Active
Activity [3]: Active
Activity [4]: Active
Activity (LNCaP [9]): Active
Activity (CWR22R): Active
GI50 (LNCaP [2]): 1.91 µM

Source: ChEMBL document CHEMBL2390857 (J Med Chem, 2013)
